NRP1-CendR mod = alters CendR peptide binding to human NRP-1; inhibition, % at 25 µM; FAM-RPARPAR peptide binding to NRP-1, fluorescence polarization; AID 602438; 0.85% of 360,000 active; O14786;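 active = inhibition or corrected inhibition above about 18%, plus a signal ratio from 0.5 to 1.5, limit read from the data, passing the limit was not always enough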
aDG glyco act = increases alpha dystroglycan glycosylation; Pro5-aDG cells, alpha-DG glycosylation AlphaScreen (IIH6); 0% Pro5, 100% B10-LARGE cell signal; activation, % at 10 µM; 0.22% of 360,000 active; AID 624168;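 active = activation of at least 8% versus controls, or a plate z-score of at least 8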;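 also: Pro5 are CHO cells carrying HIG-tagged alpha-DG that lacks glycosylation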
DDE Tn6 FP inh = inhibitors of Tn6 peptide binding to human fibrin DD(E); inhibition, % at 8.3 µM; P02675; AID 720509; Fibrin DD(E) TRITC-Tn6 fluorescence polarization displacement; 0.21% of 370,000 active;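 active = inhibition above a per-campaign cutoff: mean of compounds within control limits plus 3 SD, cut at about 15% in these data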;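 also: 0% = median of all compound wells on the plate and 100% = blocking peptide control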
Target sequence (P02675 whole entry, looked up): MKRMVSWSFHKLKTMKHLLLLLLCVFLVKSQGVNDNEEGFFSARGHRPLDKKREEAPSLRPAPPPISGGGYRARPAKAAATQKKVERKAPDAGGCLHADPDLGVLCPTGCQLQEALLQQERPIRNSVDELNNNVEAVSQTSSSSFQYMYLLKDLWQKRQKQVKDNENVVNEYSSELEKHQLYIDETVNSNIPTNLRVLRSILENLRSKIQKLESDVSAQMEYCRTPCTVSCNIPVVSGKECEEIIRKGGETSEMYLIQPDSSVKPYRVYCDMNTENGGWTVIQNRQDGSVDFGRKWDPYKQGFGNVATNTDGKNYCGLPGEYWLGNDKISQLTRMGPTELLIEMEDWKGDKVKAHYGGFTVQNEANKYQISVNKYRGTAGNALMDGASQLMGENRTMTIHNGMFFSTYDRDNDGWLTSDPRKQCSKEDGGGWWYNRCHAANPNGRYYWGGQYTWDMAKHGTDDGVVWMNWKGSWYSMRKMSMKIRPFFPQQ
DDE Tn7 FP inh = DD(E)-Tn7 binding inhibition, primary FP screen | AID 720508 | 0.13% of 370,000 active | inhibition, % at 8.3 µM | P02675 | FP displacement of FITC-Tn7 peptide from fibrin DD(E); 0% = median of compound wells per plate;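 active = inhibition above the mean of compounds falling within the control limits plus 3 SD of them, cut at about 14% in these data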;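 also: 0% = plate median of compound wells and 100% = 10 µM Aha-Tn7 peptide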
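Assay system: Fibrin-DD(E) protein isolated from polymerized human fibrin clots; read-out basis: percent inhibition; medium: Tris/NaCl/CaCl2 buffer, pH 7.8; signal: FP measurement; incubation: 10 min plus 3 h, room temperature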
* = called active by the depositor; · = no result shown. This is a sample that favours compounds with a hit; in the whole collection about 1.3% have one here.

SMILES | NRP1-CendR mod | aDG glyco act | DDE Tn6 FP inh | DDE Tn7 FP inh
O=C(NCc1cccs1)c1ccc(S(=O)(=O)N2CCOCC2)cc1 | 21.3* | -0.5 | -2.5 | -2.2
COc1ccc(-c2cc(-c3nnc(SCC(=O)Nc4ccc(OCc5ccccc5)cc4)n3N)[nH]n2)cc1 | · | · | -6.1 | 2.9
c1ccc(CNn2nnc3ccccc32)cc1 | 23.1* | -0.2 | -7.6 | -2.6
O=C(Nc1ccc(NC(=O)C2CC2)nc1)c1cnccn1 | 19.0* | -0.2 | -2.8 | 5.0
CCOc1ccc(S(=O)(=O)Nc2ccc(C(=O)NCC(C)(C)N3CCOCC3)cc2)cc1 | 21.4* | -0.1 | 3.5 | 8.7
CCOC(=O)Cn1cnc2c(nnn2-c2cccc(OC)c2)c1=O | -1.7 | -0.1 | 2.9 | -7.7
COc1ccc(C(C(=O)NC2CCCC2)N(C(=O)c2snc(C(N)=O)c2N)c2ccccc2OC)cc1OC (configuration not stated) | 32.0* | -0.1 | 2.3 | -7.9
COc1cccc(-c2nnc(Nc3nc4c(F)cccc4s3)o2)c1 | 32.9* | 0.0 | 4.0 | 6.3
Cc1snc(S(=O)(=O)/C(C#N)=N/Nc2cccc(C(F)(F)F)c2)c1C#N | 26.9* | -0.1 | · | ·
Cc1cc(NC(=O)c2ccc(Cl)cc2Cl)n(-c2ccccc2)n1 | 18.2* | 0.2 | -3.9 | -0.4
COc1ccccc1/C=C/CN1CCSCC1 | 30.4* | 0.0 | 5.4 | 4.4
COc1ccc(C2=NOC(C(=O)NCc3ccco3)C2)cc1 (configuration not stated) | 2.1 | -0.2 | 3.6 | -4.8
CCc1ccc(NS(=O)(=O)c2c(C(=O)N3CCCCCC3)c(C)n(C)c2C)cc1 | 27.6* | -0.1 | 4.9 | -3.1
Cn1c(N)c(C(=O)COC(=O)C2(c3ccccc3F)CCCC2)c(=O)n(C)c1=O | 32.0* | -0.1 | 2.2 | -2.5
CC(C)C(=O)Nc1nc2cc3c(cc2s1)OCCO3 | 3.6 | 0.1 | 3.8 | -4.0
O=C(CSc1nc2ccccc2nc1N1CCOCC1)N1CCN(c2cccc(C(F)(F)F)c2)CC1 | · | · | -4.4 | -0.3
c1ccc(OCCCN2CCCC2)cc1 | 23.0* | 0.1 | -1.8 | 1.0
Oc1ccc(/C=N/Nc2cc(N3CCOCC3)nc(N3CCOCC3)n2)cc1O | 25.7* | -0.3 | -4.7 | -1.6
Cc1ccc(CNC(=O)c2cnc(-c3ccccn3)nc2C(F)(F)F)cc1 | 14.3 | -0.3 | 4.8 | -9.4
Cc1noc(N)c1C1(O)C(=O)Nc2c(Cl)cc(Cl)cc21 (configuration not stated) | 0.3 | -0.1 | 3.7 | 8.6
COCCn1c(SCC(=O)Nc2ccccc2OC)nc2c([nH]c3ccccc32)c1=O | 26.3* | 0.3 | -2.9 | 0.7
CC1CCCCC1NC(=O)CSc1ncnc2sccc12 (configuration not stated) | 22.2* | 0.4 | -8.1 | -4.8
CC(C)CNC(=O)C1(C)CCCCCN1Cc1ccccc1-c1ccccc1 (configuration not stated) | 7.9 | -0.1 | -0.6 | 5.0
C=CCN(CC#CC(=C)C)CC1CC1 | · | · | 0.1 | 0.5
Cc1ccc(Oc2nnc(-c3ccc(C)cc3)c3ccccc23)cc1 | 28.9* | 0.6 | -1.5 | -4.8
SMILES | NRP1-CendR mod | aDG glyco act | DDE Tn6 FP inh | DDE Tn7 FP inh
COc1ccc(CNC(=O)C2(CC3CC(c4ccccc4)=NO3)CCN(C(=O)Cc3ccc(F)cc3)CC2)cc1 (configuration not stated) | 9.0 | -0.1 | 2.9 | 5.7
CCOC(=O)N(C)[C@H]1C[C@H]2c3[nH]c4c(-c5cccc(C)c5)cccc4c3CCN2C[C@H]1[C@H](C)O | · | · | -0.4 | -5.8
Cn1c(SCC(=O)NNC(=O)Cc2ccccc2)nnc1-c1ccc(Cl)cc1 | 1.7 | 0.2 | 4.0 | -4.3
Cc1ccc(CNS(=O)(=O)c2ccc(-c3cnc(C4CC4)o3)cc2)cc1 | 20.8* | -0.4 | 1.3 | -6.8
O=S(=O)(c1cccc2ccccc12)N1CCSC1 | 30.1* | 0.1 | -3.9 | -0.6
CCCN1CCCCC(NC(=O)c2ccc(Cl)cc2Cl)C1=O (configuration not stated) | · | · | 0.1 | -5.7
C=CCN1C(=O)/C(=C2/Sc3ccccc3N2CC)SC1=S | 77.2* | -0.1 | 6.4 | 3.5
COc1cccc(NS(=O)(=O)c2ccc(C)c(C(=O)N3CCCCC3)c2)c1 | 20.4* | -0.2 | 9.9 | -0.4
CC1CC(C)(C)CC2(C1)NC(=O)N(CC(=O)Nc1ccc3c(c1)OCO3)C2=O (configuration not stated) | -15.5 | 0.0 | -1.8 | 1.2
O=c1cc[nH]c2ccc([N+](=O)[O-])cc12 | 33.8* | -0.2 | -5.3 | -1.6
Clc1ccc(-c2nnc3n2N=C(c2ccc(-c4ccccc4)cc2)CS3)c(Cl)c1 | · | · | -0.4 | -0.4
CCc1cccc(CC)c1NC(=S)Nc1ccccc1 | 20.2* | -0.1 | 12.2 | 1.4
O=C1CC(c2ccc(Cl)cc2)CC(O)=C1C=NCCO (configuration not stated) | 16.2* | -0.2 | 3.1 | -4.1
Cc1nc2sc(C(c3ccco3)N3CC(C)OC(C)C3)c(O)n2n1 (configuration not stated) | 19.0* | -0.1 | -8.9 | 1.2
CN(C)/C=C1\SC(=S)N(c2ccc(F)cc2)C1=O | -4.6 | -0.1 | 4.2 | -0.9
COc1ccc(S[C@]2(C(=O)N3CCN(C(C)=O)CC3)CC(=O)N[C@@H]2c2ccc(OC)cc2)cc1 | · | · | 8.7 | 2.2
Cn1c(-c2ccc(F)c(F)c2)cc2onc(-c3ccccc3)c2c1=O | 17.7 | 0.5 | 3.0 | 1.0
O=C(OCc1ccccc1)N1C[C@H](O)[C@H](O)C[C@@H]1c1c(Cl)cccc1Br | 19.5* | -0.2 | -0.1 | -3.6
Cc1c2cc(O)c(=O)cc-2oc2cc(O)c(O)cc12 | 131.7 | 0.2 | 1.1 | 15.1*
COc1ccccc1-c1noc(Cn2cc(S(=O)(=O)N3CCCC3)ccc2=O)n1 | 18.5* | -0.1 | -6.2 | -3.4
CCC[C@H]1[C@@H](OC(=O)NCc2ccco2)CC[C@@]23CCCN2C(=O)CCC[C@@H]13 | · | · | 0.6 | -2.3

Assay outcomes as filed in PubChem BioAssay.
